Test results from ChEMBL document CHEMBL5303300, “EUbOPEN Chemogenomics Library - Multiplex” (2023).
“And” between values parts separate entries of the source, which are not always exact repeats. Equal values may be shown once.

System: U2OS
Assay: Multiplex assay against U2OS
Assay type: toxicity, cell-based
Conditions: human, number of replicates 2
Summary of the method: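 Live cells carried four stains from seeding: Hoechst33342, BioTracker Green Microtubule Cytoskeleton Dye, MitoTracker Red and Annexin V Alexa Fluor 680. They were imaged on a CQ1 microscope at 37°C and 5% CO2 after compound addition. Using CellPathfinder machine-learning gating, cells were split into Hoechst high-intensity objects or normal cells, normal cells into healthy, pyknosed or fragmented nuclei, and pyknosed cells into mitotic or apoptotic; tubulin, mitochondrial-mass and membrane-permeability phenotypes are per cents of healthy-nucleus cells.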

[1] = 12 h, 1 µM, compound concentration 1 uM
[2] = 12 h, 10 µM, compound concentration 10 uM
[3] = 24 h, 1 µM, compound concentration 1 uM
[4] = 24 h, 10 µM, compound concentration 10 uM
[5] = 48 h, 1 µM, compound concentration 1 uM
[6] = 48 h, 10 µM, compound concentration 10 uM

## CS(=O)(=O)c1ccc(C(=O)Nc2cccc(COc3ccc(Br)cc3CN3CC[C@@H](O)C3)c2)c(Cl)c1.O=CO
[1]
  Population Apoptotic (%): 60% and 71%
  Population Healthy Nuclei (%): 80%
  Population Hoechst High Intensity Objects (%): 0%
  Population Mitotic Cells (%): 40% and 28%
  Population Normal (%): 100%
  Population Pyknosed Nuclei (%): 9%
[2]
  Population Apoptotic (%): 55% and 54%
  Population Healthy Nuclei (%): 65% and 80%
  Population Hoechst High Intensity Objects (%): 0%
  Population Mitotic Cells (%): 44% and 45%
  Population Normal (%): 100%
  Population Pyknosed Nuclei (%): 20% and 15%
[3]
  Population Apoptotic (%): 54% and 59%
  Population Healthy Nuclei (%): 59% and 86%
  Population Hoechst High Intensity Objects (%): 0%
  Population Mitotic Cells (%): 45% and 40%
  Population Normal (%): 100%
[4]
  Population Apoptotic (%): 60% and 72%
  Population Healthy Nuclei (%): 59% and 65%
  Population Hoechst High Intensity Objects (%): 0%
  Population Mitotic Cells (%): 40% and 27%
  Population Normal (%): 100%
  Population Pyknosed Nuclei (%): 31%
[5]
  Population Apoptotic (%): 60% and 87%
  Population Healthy Nuclei (%): 64% and 82%
  Population Hoechst High Intensity Objects (%): 0%
  Population Normal (%): 100%
  Population Pyknosed Nuclei (%): 15%
[6]
  Population Apoptotic (%): 76% and 88%
  Population Healthy Nuclei (%): 47% and 57%
  Population Hoechst High Intensity Objects (%): 0% and 1%
  Population Mitotic Cells (%): 23% and 11%
  Population Normal (%): 100%
  Population Pyknosed Nuclei (%): 33%

## CS(=O)(=O)c1ccc(C(=O)Nc2cccc(COc3ccc(Br)cc3CN3CC[C@H](O)C3)c2)cc1.O=CO
[1]
  Population Apoptotic (%): 100% and 72%
  Population Fragmented Nuclei (%): 8% and 2%
  Population Healthy Nuclei (%): 84% and 83%
  Population Hoechst High Intensity Objects (%): 0%
  Population Normal (%): 100%
[2]
  Population Apoptotic (%): 100% and 70%
  Population Healthy Nuclei (%): 68% and 78%
  Population Hoechst High Intensity Objects (%): 0%
  Population Normal (%): 100% and 99%
[3]
  Population Apoptotic (%): 50%
  Population Fragmented Nuclei (%): 4% and 3%
  Population Healthy Nuclei (%): 85% and 86%
  Population Hoechst High Intensity Objects (%): 0%
  Population Mitotic Cells (%): 50% and 31%
  Population Normal (%): 100% and 99%
[4]
  Population Apoptotic (%): 88% and 75%
  Population Healthy Nuclei (%): 58% and 73%
  Population Hoechst High Intensity Objects (%): 0%
  Population Mitotic Cells (%): 11% and 24%
  Population Normal (%): 100%
[5]
  Population Apoptotic (%): 54% and 76%
  Population Fragmented Nuclei (%): 4% and 1%
  Population Healthy Nuclei (%): 84% and 89%
  Population Hoechst High Intensity Objects (%): 0%
  Population Mitotic Cells (%): 45% and 23%
  Population Normal (%): 100% and 99%
[6]
  Population Apoptotic (%): 75% and 80%
  Population Healthy Nuclei (%): 54% and 69%
  Population Hoechst High Intensity Objects (%): 0%
  Population Mitotic Cells (%): 25% and 19%
  Population Normal (%): 100% and 99%

## CS(=O)(=O)c1ccc(C(=O)Nc2cccc(COc3ccc(Br)cc3CN[C@H]3CCC[C@@H]3O)c2)c(Cl)c1.O=CO
[1]
  Population Apoptotic (%): 50% and 70%
  Population Healthy Nuclei (%): 78% and 79%
  Population Hoechst High Intensity Objects (%): 0%
  Population Normal (%): 100%
[2]
  Population Apoptotic (%): 59% and 100%
  Population Healthy Nuclei (%): 70% and 80%
  Population Hoechst High Intensity Objects (%): 0%
  Population Normal (%): 99% and 100%
[3]
  Population Apoptotic (%): 87% and 73%
  Population Healthy Nuclei (%): 71% and 82%
  Population Hoechst High Intensity Objects (%): 0%
  Population Normal (%): 100%
[4]
  Population Apoptotic (%): 88% and 79%
  Population Healthy Nuclei (%): 47% and 63%
  Population Hoechst High Intensity Objects (%): 0%
  Population Normal (%): 100% and 99%
[5]
  Population Apoptotic (%): 44% and 86%
  Population Healthy Nuclei (%): 80% and 83%
  Population Hoechst High Intensity Objects (%): 0%
  Population Normal (%): 100%
[6]
  Population Apoptotic (%): 92%
  Population Healthy Nuclei (%): 50% and 57%
  Population Hoechst High Intensity Objects (%): 1% and 0%
  Population Normal (%): 98% and 100%
